Reference: ChEMBL document CHEMBL1145449, “Isolation, structures, and structure - cytotoxic activity relationships of withanolides and physalins from Physalis angulata” (J Nat Prod, 2007)
In brackets after ≈: the same amount, converted by molar mass.

Experiments:
Assay type in all cases: functional, cell-based
ZR-75-1 = assay: Antitumor activity against human ZR751 cells
Summary of the method: (§1)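 SRB growth assay. Stock cultures grown in T-25 flasks in RPMI-1640 with […], 0.25% sodium bicarbonate, 10% FBS and 100 µg/mL kanamycin. Freshly trypsinized cells seeded at 1500-7500 per well, compounds added from DMSO-diluted stock, 3 days culture. Attached cells fixed with cold 50% TCA, stained with 0.4% SRB, bound dye solubilized, absorbance read at 562 nm. EC50 = concentration reducing growth 50%, mean of at least three independent determinations.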

A549 = assay: Antitumor activity against human A549 cells; summary of the method: as §1
KB = assay: Antitumor activity against human KB cells; summary of the method: as §1
LNCaP = assay: Antitumor activity against human LNCAP cells; summary of the method: as §1
A-431 = assay: Antitumor activity against human A431 cells; summary of the method: as §1
[1] = Antitumor activity against human KB-VIN cells; settings: KBVIN; summary of the method: as §1
HCT-8 = assay: Antitumor activity against human HCT8 cells; summary of the method: as §1
PC-3 = assay: Antitumor activity against human PC3 cells; summary of the method: as §1
1A9 = assay: Antitumor activity against human 1A9 cells; summary of the method: as §1
DU-145 = assay: Antitumor activity against human DU145 cells; summary of the method: as §1
HCT-116 = assay: Antitumor activity against human HCT116 cells; summary of the method: as §1

| Compound | EC50 (ZR-75-1) [µg/mL] | EC50 (A549) [µg/mL] | EC50 (KB) [µg/mL] | EC50 (LNCaP) [µg/mL] | EC50 (A-431) [µg/mL] | EC50 [1] [µg/mL] | EC50 (HCT-8) [µg/mL] | EC50 (PC-3) [µg/mL] | EC50 (1A9) [µg/mL] | EC50 (DU-145) [µg/mL] | EC50 (HCT-116) [µg/mL] |
| --- | --- | --- | --- | --- | --- | --- | --- | --- | --- | --- | --- |
| C[C@]12C(=O)C=CCC1=CC[C@@H]1[C@@H]2CC[C@]2(O)C(=O)O[C@@]3(C)[C@H]4C[C@]5(C)[C@@H](CO[C@@]16O[C@@]32[C@H]5C6=O)C(=O)O4 [PHYSALIN B] | 2.6 (≈ 5.09 µM) | 5.9 (≈ 11.6 µM) | 3 (≈ 5.88 µM) | 5.3 (≈ 10.4 µM) | 1.8 (≈ 3.53 µM) | 1.3 (≈ 2.55 µM) | 1.5 (≈ 2.94 µM) | 0.9 (≈ 1.76 µM) | – | – | – |
| C[C@@]12C[C@H]3OC(=O)[C@@H]1CO[C@@]14O[C@]5([C@H]2C1=O)[C@@](O)(CC[C@H]1[C@H]4C[C@@H](O)[C@@]2(O)CC=CC(=O)[C@]12C)C(=O)O[C@@]35C [PHYSALIN D] | 0.4 (≈ 0.735 µM) | 1.6 (≈ 2.94 µM) | 1.2 (≈ 2.2 µM) | 1.3 (≈ 2.39 µM) | 1.4 (≈ 2.57 µM) | 7 (≈ 12.9 µM) | 1.2 (≈ 2.2 µM) | 1.6 (≈ 2.94 µM) | – | – | – |
| C[C@@]12C[C@H]3OC(=O)[C@@H]1CO[C@]14O[C@]5([C@H]2C1=O)[C@@](O)(CC[C@H]1[C@H]4C[C@H]2O[C@]24CC=CC(=O)[C@]14C)C(=O)O[C@@]35C [PHYSALIN F] | 0.3 (≈ 0.57 µM) | 1.3 (≈ 2.47 µM) | 0.9 (≈ 1.71 µM) | 1 (≈ 1.9 µM) | 1.1 (≈ 2.09 µM) | 1.9 (≈ 3.61 µM) | 1 (≈ 1.9 µM) | 1.1 (≈ 2.09 µM) | – | – | – |
| C[C@@]12C[C@H]3OC(=O)[C@@H]1CO[C@@]14O[C@]5(C2C1=O)[C@@](O)(CC[C@H]1[C@H]4C[C@@H]2O[C@@]24CC=CC(=O)[C@]14C)C(=O)O[C@@]35C [PHYSALIN J] | – | – | – | – | 17 (≈ 32.3 µM) | – | – | – | – | – | – |
| CO[C@@H]1CC(=O)[C@]2(C)[C@H]3CC[C@@]4(O)C(=O)O[C@@]5(C)[C@H]6C[C@@]7(C)C8C(=O)[C@@](OC[C@H]7C(=O)O6)(O[C@]845)[C@@H]3C[C@H]3O[C@]32C1 [PHYSALIN U] | 8.2 (≈ 14.7 µM) | 16.3 (≈ 29.2 µM) | 11.9 (≈ 21.3 µM) | 15.9 (≈ 28.5 µM) | 13.4 (≈ 24 µM) | 20 (≈ 35.8 µM) | 11.1 (≈ 19.9 µM) | 18.1 (≈ 32.4 µM) | – | – | – |
| CO[C@@H]1CC(=O)[C@@]2(C)[C@@H](CC[C@@H]3[C@@H]2CC[C@@]2(O)C(=O)O[C@@]4(C)[C@H]5C[C@@]6(C)C7C(=O)[C@@]3(OC[C@H]6C(=O)O5)O[C@]724)C1 [PHYSALIN W] | – | – | – | – | – | – | – | – | 9.2 (≈ 16.9 µM) | – | – |
| CC1=C(C)C(=O)OC([C@](C)(O)[C@]2(O)C[C@H](O)[C@@]3(O)[C@@H]4C[C@H]5O[C@]56[C@@H](O)C=CC(=O)[C@]6(C)[C@H]4CC[C@@]32C)C1 (stereo partly specified) [WITHANGULATIN B] | – | – | – | 0.2 (≈ 0.386 µM) | – | – | – | – | 0.2 (≈ 0.386 µM) | 1.3 (≈ 2.51 µM) | 0.4 (≈ 0.771 µM) |
| CO[C@H]1C[C@@](O)([C@@](C)(O)C2CC(C)=C(C)C(=O)O2)[C@@]2(C)CC[C@H]3[C@@H](C[C@H]4O[C@]45[C@@H](O)CCC(=O)[C@]35C)[C@]12O (stereo partly specified) [WITHANGULATIN C] | – | – | – | 13.9 (≈ 26 µM) | – | – | – | – | 6.5 (≈ 12.2 µM) | – | 11.4 (≈ 21.3 µM) |
| CC1=C(C)C(=O)OC([C@](C)(O)[C@]2(O)[C@@H](O)C[C@@]3(O)[C@@H]4C[C@@H](O)[C@@]5(O)[C@@H](O)C=CC(=O)[C@]5(C)[C@H]4CC[C@]23C)C1 (stereo partly specified) [WITHANGULATIN G] | – | – | – | 13.4 (≈ 25 µM) | – | – | – | – | 18.8 (≈ 35 µM) | – | – |
| CO[C@H]1CC(=O)[C@]2(C)[C@H]3CC[C@]4(C)[C@](O)([C@@](C)(O)C5CC(C)=C(C)C(=O)O5)[C@@H](O)C[C@@]4(O)[C@@H]3C[C@H]3O[C@]32C1 (stereo partly specified) [WITHANGULATIN H] | – | – | – | 9.6 (≈ 18 µM) | – | – | – | – | 3.7 (≈ 6.92 µM) | – | 9.2 (≈ 17.2 µM) |
